According to publication PMC10692477 (Acta Pharmaceutica Sinica. B, 2023):

Experiments:
E-cadherin expression = E-cadherin expression in GAS6-stimulated NCI-H1299 cells, immunoblotting; format: cell-based; details: NCI-H1299, GAS6 500 ng/mL, 48 h
EBC-1 cells = assay: EBC-1 cell viability; format: cell-based; details: Homo sapiens, EBC-1, 72 h, read-out: IC50 viability of EBC-1 cells
In short: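 EBC-1 cells were seeded at low density in growth medium and incubated overnight. They were then treated with graded concentrations of the test compound for 72 h. Viability was read by CCK-8, and IC50 was obtained by four-parameter concentration–response curve fitting.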

BaF3/TEL-AXL cells = assay: BaF3/TEL-AXL cell viability; format: cell-based; details: 48 h, read-out: IC50 Cell viability
[1] = test system: BaF3/TEL-AXL mouse xenograft; assay: BaF3/TEL-AXL cell-derived mouse xenograft model; details: for body weight of tumor-bearing mice during the treatment: 4 and 20 mg/kg po qd
NCI-H1299 cells [2] = assay: NCI-H1299 cell wound healing assay; format: cell-based; details: NCI-H1299, GAS6 500 ng/mL, 24 h
In short: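 NCI-H1299 monolayers were scratched, then given GAS6 500 ng/mL alone or with graded concentrations of the test compound for 24 h. Wound closure was imaged at 0 and 24 h, in triplicate.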

AXL kinase = molecular target: T1, AXL kinase (Homo sapiens, UniProt P30530); assay: AXL kinase inhibition, ELISA; format: biochemical; details: IC50 AXL kinase, ELISA; mean ± SD of two independent experiments
T1 sequence (P30530 26-894): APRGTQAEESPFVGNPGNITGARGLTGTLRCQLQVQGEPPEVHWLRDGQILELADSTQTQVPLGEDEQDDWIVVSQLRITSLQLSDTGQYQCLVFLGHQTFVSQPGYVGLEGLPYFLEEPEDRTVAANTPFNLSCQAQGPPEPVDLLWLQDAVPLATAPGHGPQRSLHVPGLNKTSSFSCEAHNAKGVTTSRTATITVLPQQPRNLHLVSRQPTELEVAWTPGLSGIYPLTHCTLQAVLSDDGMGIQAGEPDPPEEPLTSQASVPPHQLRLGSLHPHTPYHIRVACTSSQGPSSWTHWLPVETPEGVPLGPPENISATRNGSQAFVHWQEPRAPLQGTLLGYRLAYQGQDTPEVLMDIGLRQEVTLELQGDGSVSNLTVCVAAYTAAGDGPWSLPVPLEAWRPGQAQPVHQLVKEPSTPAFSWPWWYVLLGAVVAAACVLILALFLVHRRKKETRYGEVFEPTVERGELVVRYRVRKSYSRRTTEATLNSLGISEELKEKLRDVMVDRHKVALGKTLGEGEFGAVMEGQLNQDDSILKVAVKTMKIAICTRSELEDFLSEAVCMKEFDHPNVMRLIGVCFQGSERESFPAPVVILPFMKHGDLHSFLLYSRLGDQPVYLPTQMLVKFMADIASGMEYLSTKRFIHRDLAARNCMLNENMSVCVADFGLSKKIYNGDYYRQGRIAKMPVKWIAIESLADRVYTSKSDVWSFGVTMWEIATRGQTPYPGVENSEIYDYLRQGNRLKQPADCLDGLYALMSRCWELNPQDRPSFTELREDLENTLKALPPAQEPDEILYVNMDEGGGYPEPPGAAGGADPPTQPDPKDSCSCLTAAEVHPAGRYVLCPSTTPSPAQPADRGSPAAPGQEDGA

NCI-H1299 cells [3] = assay: NCI-H1299 cell viability under GAS6; format: cell-based; details: same conditions as cell motility; GAS6 500 ng/mL, 24 h
In short: (§1)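 NCI-H1299 or SNU449 cells were seeded at low density in growth medium and incubated overnight. They were then stimulated with GAS6 500 ng/mL and treated with graded concentrations of the test compound for 24 h. Viability was read by CCK-8.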

c-Met kinase = c-Met kinase (Homo sapiens, UniProt P08581); assay: c-Met kinase inhibition, ELISA; format: biochemical
In short: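 c-Met inhibition was measured by an ELISA-based kinase assay following a previously reported method. IC50 values were calculated from inhibition curves with a modified 4-parameter logistic model, from at least two separate experiments.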

other 55 tested kinases = assay: Kinase selectivity panel of 62 kinases; format: biochemical, human; details: 100 nmol/L
NCI-H1299 cells [4] = assay: GAS6-stimulated NCI-H1299 cell migration; format: cell-based; details: 20 nmol/L, GAS6 500 ng/mL, 24 h
In short: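 NCI-H1299 cells (1.5 × 10^5 per well) in serum-free medium were placed in Transwell inserts with 8 μm pores. The lower chamber held serum-free medium with GAS6 500 ng/mL, and the test compound was added to both sides of the membrane. After 24 h, non-migrated cells were swabbed off. Migrated cells were fixed in 90% ethanol for 1 h, stained with 0.1% crystal violet for 15 min at room temperature, and imaged by microscopy.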

[5] = Pharmacokinetics in ICR mice; format: in vivo; details: mouse, serum
SNU449 cells [6] = assay: GAS6-stimulated SNU449 cell invasion; format: cell-based; details: 20 nmol/L, GAS6 500 ng/mL, 24 h
In short: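 SNU449 cells were seeded in top chambers with matrigel-coated membrane inserts. The lower chamber held serum-free medium with GAS6 500 ng/mL, and the test compound was added to both sides. After 24 h, non-invading cells were removed. Invaded cells were fixed in 90% ethanol for 1 h, stained with 0.1% crystal violet for 15 min at room temperature, and imaged.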

SNU449 cells [7] = assay: SNU449 cell viability under GAS6; format: cell-based; details: same conditions as cell motility; GAS6 500 ng/mL, 24 h
In short: as §1

AXL signaling pathway [8] = assay: GAS6-stimulated AXL signaling in NCI-H1299 cells, Western blot; format: cell-based; details: NCI-H1299, 1 h treatment, GAS6 500 ng/mL 15 min
In short: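 NCI-H1299 cells in exponential growth were serum-deprived for 24 h, then given the test compound for 1 h and stimulated with GAS6 500 ng/mL for 15 min. Lysis was in 1× SDS sample buffer, followed by 10% SDS-PAGE and nitrocellulose transfer.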

AXL phosphorylation = assay: Intratumoral AXL phosphorylation, immunoblotting of tumor tissues; format: in vivo, nude mice; details: tumor tissues 1 h after last dosage; 4 and 20 mg/kg groups
AXL signaling pathway [9] = assay: AXL signaling in BaF3/TEL-AXL cells, Western blot; format: cell-based; details: 1 h
In short: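 BaF3/TEL-AXL cells in exponential growth were exposed to the test compound at the indicated concentrations for 1 h. Cells were lysed in 1× SDS sample buffer, run on 10% SDS-PAGE and transferred to nitrocellulose.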

[10] = 20 mg/kg po qd, 7 consecutive days

c-Met kinase, sequence (P08581 25-1390): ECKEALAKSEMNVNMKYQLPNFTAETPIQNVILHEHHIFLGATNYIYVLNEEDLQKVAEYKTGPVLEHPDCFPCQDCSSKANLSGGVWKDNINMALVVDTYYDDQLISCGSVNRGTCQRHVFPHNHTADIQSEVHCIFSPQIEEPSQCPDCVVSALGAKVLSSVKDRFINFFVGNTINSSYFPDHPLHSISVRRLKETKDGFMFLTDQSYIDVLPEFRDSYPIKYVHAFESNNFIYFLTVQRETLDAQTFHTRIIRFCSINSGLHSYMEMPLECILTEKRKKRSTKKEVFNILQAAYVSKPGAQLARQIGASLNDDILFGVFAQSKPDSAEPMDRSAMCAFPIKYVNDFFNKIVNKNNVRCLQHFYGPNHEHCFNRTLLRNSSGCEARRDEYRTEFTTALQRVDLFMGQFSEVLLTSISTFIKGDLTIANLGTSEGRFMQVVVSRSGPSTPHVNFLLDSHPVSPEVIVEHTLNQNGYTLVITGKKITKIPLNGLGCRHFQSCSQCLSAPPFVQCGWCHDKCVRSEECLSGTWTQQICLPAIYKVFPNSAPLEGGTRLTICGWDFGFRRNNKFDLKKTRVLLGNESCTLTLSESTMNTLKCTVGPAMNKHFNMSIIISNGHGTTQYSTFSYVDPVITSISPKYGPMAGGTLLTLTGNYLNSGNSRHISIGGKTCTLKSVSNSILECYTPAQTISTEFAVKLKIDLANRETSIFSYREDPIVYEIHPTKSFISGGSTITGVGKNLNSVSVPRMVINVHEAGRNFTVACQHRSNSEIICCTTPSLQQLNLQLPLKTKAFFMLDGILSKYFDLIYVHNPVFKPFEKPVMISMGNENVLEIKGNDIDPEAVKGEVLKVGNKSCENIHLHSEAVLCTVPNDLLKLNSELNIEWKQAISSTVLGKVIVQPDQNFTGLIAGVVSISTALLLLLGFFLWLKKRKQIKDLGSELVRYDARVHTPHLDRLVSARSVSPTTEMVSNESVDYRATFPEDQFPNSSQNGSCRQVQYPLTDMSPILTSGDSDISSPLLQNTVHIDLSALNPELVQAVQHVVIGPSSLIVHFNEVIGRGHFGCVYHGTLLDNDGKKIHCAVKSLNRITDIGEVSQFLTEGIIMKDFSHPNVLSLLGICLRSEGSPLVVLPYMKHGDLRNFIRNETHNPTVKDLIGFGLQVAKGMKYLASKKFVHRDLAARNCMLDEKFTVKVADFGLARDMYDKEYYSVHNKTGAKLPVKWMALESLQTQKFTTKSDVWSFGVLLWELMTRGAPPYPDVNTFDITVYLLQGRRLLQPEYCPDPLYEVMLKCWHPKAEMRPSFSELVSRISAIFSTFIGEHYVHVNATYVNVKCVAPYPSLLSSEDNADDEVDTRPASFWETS

IC50 (BaF3/TEL-AXL cells) [nM] | AUC(0-inf) ([5]; iv, 5 mg/kg) [ng·h/mL] | AUC(0-t) ([5]; iv, 5 mg/kg) [ng·h/mL] | clearance ([5]; iv, 5 mg/kg) [mL/min/kg] | half-life ([5]; iv, 5 mg/kg) [h] | AUC(0-inf) ([5]; po, 10 mg/kg) [ng·h/mL] | AUC(0-t) ([5]; po, 10 mg/kg) [ng·h/mL] | Cmax ([5]; po, 10 mg/kg) [ng/mL] | Tmax ([5]; po, 10 mg/kg) [h] | bioavailability ([5]; po, 10 mg/kg) [%] | half-life ([5]; po, 10 mg/kg) [h] | Structure (SMILES) | TGI [1, 10] [%] | body weight of tumor-bearing mice during the treatment [1] | p-AKT level (AXL signaling pathway [8]) | p-STAT3 level (AXL signaling pathway [8]) | also measured
1.5 ± 0.4 | 21600 | 20500 | 3.86 | 1.67 | 14900 | 14800 | 2300 | 1 | 36.1 | 2.94 | COc1cc2nccc(Oc3ccc(NC(=O)c4c5n(n(-c6ccc(F)cc6)c4=O)CCCC5)cc3)c2cc1OC [Compound 59] | 89.4 | no significant body weight loss | significantly inhibited | significantly inhibited | GAS6-induced downregulation of E-cadherin expression (E-cadherin expression): significantly reversed; IC50 (EBC-1 cells): 535 nM; GAS6-accelerated wound healing (NCI-H1299 cells [2]): obviously inhibited; IC50 (AXL kinase): 3.5 ± 0.8 nM; cell viability of NCI-H1299 cells (NCI-H1299 cells [3]): no significant inhibitory effects; IC50 (c-Met kinase): 17.3 nM; Inhibition rate, other 55 tested kinases (other 55 tested kinases): less than 50%; NCI-H1299 cell migration (NCI-H1299 cells [4]): significant reduction; SNU449 cell invasion (SNU449 cells [6]): significant inhibition; cell viability of SNU449 cells (SNU449 cells [7]): no significant inhibitory effects; p-ERK (AXL signaling pathway [8]): marginally inhibited; phosphorylation of AXL induced by GAS6 (AXL signaling pathway [8]): significantly inhibited; intratumoral AXL phosphorylation (p-AXL) (AXL phosphorylation): robust inhibitions; p-ERK (AXL signaling pathway [9]): a bit weaker inhibtion; phosphorylation of AKT (AXL signaling pathway [9]): dose-dependently inhibited; phosphorylation of AXL (AXL signaling pathway [9]): dose-dependently inhibited; phosphorylation of STAT3 (AXL signaling pathway [9]): dose-dependently inhibited
< 0.1 | 42100 | 34800 | 2.05 | 10.4 | 16000 | 15900 | 2970 | 2 | 22.9 | 3.24 | COc1cc2ncnc(Oc3ccc(NC(=O)c4c5n(n(-c6cccc(F)c6)c4=O)CCCC5)cc3F)c2cc1OC [Compound 18] | 93.4 | no significant body weight loss |  |  | TGI ([1]; 4 mg/kg po qd, 7 consecutive days): 89.5%
95.1 ± 3.7 |  |  |  |  |  |  |  |  |  |  | Nc1nc(Nc2ccc3c(c2)CC[C@@H](N2CCCC2)CC3)nn1-c1cc2c(nn1)-c1ccccc1CCC2 [BGB324, reference compound] |  |  | significantly inhibited | significantly inhibited | TGI ([1]; 50 mg/kg po bid): 92.0%
